The text below walks through data of ChEMBL document CHEMBL4350958, “Rational Design of Short Peptide Variants by Using Kunitzin-RE, an Amphibian-Derived Bioactivity Peptide, for Acquired Potent Broad-Spectrum Antimicrobial and Improved Therapeutic Potential of Commensalism Coinfection of Pathogens” (J Med Chem, 2019).

Activity calls are given as the source filed them. The rule behind the calls is not given here. Where a SMILES comes first, the peptide text is derived from it.

The test system of data set [1] is Escherichia coli. Briefly: Antibacterial activity against Escherichia coli ATCC 25922 assessed as ratio of MIC95 in presence of NaCl to in absence of NaCl. The class given is functional.
Data set [2] has as its system Escherichia coli. Briefly: Induction of morphological changes in Escherichia coli ATCC 25922 assessed as separation between outer membrane and cytoplasmic membrane at MBD measured after 1 hr by transmission electron microscopic analysis. The class given is functional, organism-based.
Data set [3] concerns Staphylococcus aureus. Kind of data set: Induction of morphological changes in Staphylococcus aureus ATCC 29213 assessed as sparse distribution of cytoplasm at MBD measured after 1 hr by transmission electron microscopic analysis. The class given is functional, organism-based.
Data set [4] relates to Escherichia coli. Kind of data set: Induction of morphological changes in Escherichia coli ATCC 25922 assessed as hole formation at MBD measured after 1 hr by scanning electron microscopic analysis. The class given is functional, organism-based.
Data set [5] has as its system Candida albicans. Kind of data set: Antifungal activity against Candida albicans cgmcc2.2086 infected in C57BL/6 mouse model of keratitis assessed as reduction in fungal hyphae infiltration into corneal stroma at 1 to 5 mg/ml administered as topical eye drop every 5 mins for first 4 hrs and every 30 mins for next 7 hrs measured post-last dose by periodic acid schiff staining-based histological analysis. The class given is functional, organism-based.

Another data set relates to Lipopolysaccharide (LPS). Briefly: Displacement of BODIPY-TR-cadaverine from Escherichia coli O111:B4 LPS at 64 uM after 1 hr by spectrofluorophotometric method relative to control. The essentials:
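E. coli O111:B4 LPS (50 μg/mL) preloaded 4 h with BODIPY-TR-cadaverine (5 μg/mL) in 50 mM Tris, pH 7.4. Mixed 1:1 with peptide (1–64 µM series), 1 h at 37 °C, then fluorescence read. Expressed as %ΔF: 0% is probe with LPS and no peptide, 100% is probe with LPS plus 10 μg/mL polymyxin B. Three technical replicates.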

The subject of data set [6] is Escherichia coli. Kind of data set: Induction of morphological changes in Escherichia coli ATCC 25922 assessed as pore formation at MBD measured after 1 hr by transmission electron microscopic analysis. The class given is functional, organism-based.
Data set [7] has as its system Staphylococcus aureus. Briefly: Induction of morphological changes in Staphylococcus aureus ATCC 29213 assessed as cytoplasmic leakage at MBD measured after 1 hr by transmission electron microscopic analysis. The class given is functional, organism-based.
Data set [8] deals with Escherichia coli. Briefly: Induction of morphological changes in Escherichia coli ATCC 25922 assessed as membrane creping at MBD measured after 1 hr by scanning electron microscopic analysis. The class given is functional, organism-based.
The subject of data set [9] is Lipid bilayer. Briefly: Induction of membrane disruption in PC/CL large unilamellar vesicles assessed as calcein-entrapped liposome leakage at 1 to 64 uM after 15 mins by spectrofluorophotometric assay relative to control. Conditions: artificial membrane, 0.25 h.
Data set [10] concerns Candida albicans. Briefly: Fungicidal activity against Candida albicans cgmcc2.2086 assessed as reduction in bacterial growth at MFC measured within 3 mins by time-kill assay relative to control. The class given is functional. Also on record: scale not given: the % may be the effect or the level left. The essentials:
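Time-kill: cells at a final 0.5–1×10^5 CFU/mL were exposed to peptide at 1×MBC/MFC. Aliquots were removed at intervals to count survivors against an untreated control. Means of three independent experiments, each with three technical replicates.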

The subject of data set [11] is Escherichia coli. Briefly: Induction of morphological changes in Escherichia coli ATCC 25922 assessed as cell content leakage at MBD measured after 1 hr by scanning electron microscopic analysis. The class given is functional, organism-based.
The test system of data set [12] is Staphylococcus aureus. Briefly: Induction of morphological changes in Staphylococcus aureus ATCC 29213 assessed as […] at MBD measured after 1 hr by transmission electron microscopic analysis. The class given is functional, organism-based.
Data set [13] relates to Escherichia coli. Kind of data set: Disruption of plasma membrane integrity in Escherichia coli ATCC 25922 at MBC measured after 30 mins using FITC-labeled compound by propidium iodide staining-based microscopic analysis. The class given is organism-based. The essentials:
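E. coli ATCC 25922 or S. aureus ATCC 29213 (OD600 0.2) incubated with FITC-labeled peptide at 1×MBC, 37 °C, 30 min. Cells washed, resuspended with PI (10 μg/mL) in PBS, smeared and imaged by superresolution microscopy using 488 and 535 nm filters for FITC and PI. Peptide-free cells served as controls. Three independent scans.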

In data set [14] the test system is Escherichia coli. Briefly: Induction of morphological changes in Escherichia coli ATCC 25922 assessed as membrane blebbing at MBD measured after 1 hr by scanning electron microscopic analysis. The class given is functional, organism-based.
The subject of data set [15] is Candida albicans. Briefly: Antifungal activity against Candida albicans cgmcc2.2086 infected in C57BL/6 mouse model of keratitis assessed as appearance of transparent corneas at 1 to 5 mg/ml administered as topical eye drop every 5 mins for first 4 hrs and every 30 mins for next 7 hrs measured post-last dose. The class given is functional, organism-based.
Data set [16] has as its system Escherichia coli. Kind of data set: Induction of outer membrane permeabilization in Escherichia coli ATCC 25922 at 4 uM by NPN-dye based assay relative to control. The essentials:
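Mid-log E. coli ATCC 25922 (OD600 0.2) incubated 30 min with NPN (10 μM) in 5 mM HEPES pH 7.4 with 5 mM glucose, then mixed 1:1 with peptide (1–64 μM). Fluorescence (ex 350/em 420 nm) recorded until it plateaued. Percent NPN uptake calculated relative to no peptide and to 10 μg/mL polymyxin B. Three independent experiments, triplicates.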

The subject of data set [17] is Lipid bilayer. Briefly: Induction of membrane disruption in PC/CL large unilamellar vesicles assessed as calcein-entrapped liposome leakage at 1 uM after 15 mins by spectrofluorophotometric assay relative to control. Conditions: artificial membrane, 0.25 h.
In another data set the test system is RAW264.7. Briefly: Cytotoxicity against mouse RAW264.7 cells assessed as cell viability at 2 to 64 uM measured after 18 to 24 hrs by MTT assay relative to control. The class given is cell-based. Conditions: raw264.7, 64 µM. The essentials:
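MTT assay: RAW264.7 cells seeded at 1.0–2.0×10^4 per well and exposed to peptide (2–64 µM) for 18–24 h at 37 °C in 5% CO2. MTT (0.5 mg/mL) added for 4 h, formazan dissolved in DMSO, read at 570 nm. At least three independent experiments with triplicate wells.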

The test system of data set [18] is Lipid bilayer. Briefly: Induction of membrane disruption in PG/CL/PE large unilamellar vesicles assessed as calcein-entrapped liposome leakage at 1 to 64 uM after 15 mins by spectrofluorophotometric assay. The essentials: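 Calcein-loaded LUVs (PG/CL/PE 2:1:7 w/w/w, E. coli membrane mimic), extruded through 100-nm filters, free dye removed on Sephadex G-50. Lipid (100 μM) incubated 15 min with peptide (1–64 μM). Calcein release read at ex 490/em 520 nm and normalised to Triton X-100. Triplicate, three biological replicates.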

In data set [19] the test system is Candida albicans. Kind of data set: Fungicidal activity against Candida albicans cgmcc2.2086 assessed as reduction in bacterial growth at MFC by time-kill assay. The class given is functional, organism-based. The essentials:
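Time-kill assay. E. coli ATCC 25922, S. aureus ATCC 29213 or C. albicans cgmcc 2.2086 at a final 0.5-1×10^5 CFU mL-1 treated at 1×MBC/MFC. Aliquots collected at different times to calculate survival, with an untreated control. Mean of three independent experiments, each with three technical replicates.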

Data set [20] concerns Escherichia coli. Briefly: Induction of cytoplasmic membrane depolarization in Escherichia coli ATCC 25922 at MIC up to 3000 secs by DiSC3-5 dye-based fluorescence spectrophotometric method. The class given is organism-based. The essentials: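 Mid-log E. coli ATCC 25922 (OD600 0.05) equilibrated with 0.4 μM DiSC3-5 and 100 mM K+ in 5 mM HEPES pH 7.4 with 20 mM glucose until fluorescence was stably quenched. Peptide then added in a 1-cm cuvette, and fluorescence (ex 622/em 670 nm) followed from 0 to 3000 s. Triplicate independent runs.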

As for H-AARRILRWIFR-NH2, the Ratio with Escherichia coli [1] turned out to be 16.
For H-AARIILRWRFR-NH2, the outcome with Escherichia coli [2], with Staphylococcus aureus [3], with Escherichia coli [4], with Candida albicans [5], with Escherichia coli [6] and in the data set with Staphylococcus aureus [7] was Active. The outcome in the data set on Escherichia coli [8], with Escherichia coli [11], in the data set on Staphylococcus aureus [12], in the data set with Escherichia coli [13], in the data set on Escherichia coli [14] and with Candida albicans [15] was Active. The Activity was 180% in the data set with Lipopolysaccharide (LPS), below 5% in the data set with Lipid bilayer [9], 99.99% in the data set with Candida albicans [10] and “>=50 - 51%” in the data set with Escherichia coli [16].
For `CC[C@H](C)[C@H](NC(=O)CN)C(=O)NCC(=O)N[C@@H](C)C(=O)N[C@H](C(=O)N[C@@H](CC(C)C)C(=O)N[C@@H](CCCCN)C(=O)N[C@H](C(=O)N[C@@H](CC(C)C)C(=O)N[C@H](C(=O)N[C@H](C(=O)NCC(=O)N[C@@H](CC(C)C)C(=O)N1CCC[C@H]1C(=O)N[C@@H](C)C(=O)N[C@@H](CC(C)C)C(=O)N[C@H](C(=O)N[C@@H](CO)C(=O)N[C@@H](Cc1c[nH]c2ccccc12)C(=O)N[C@H](C(=O)N[C@@H](CCCCN)C(=O)N[C@@H](CCCNC(=N)N)C(=O)N[C@@H](CCCCN)C(=O)N[C@@H](CCCNC(=N)N)C(=O)N[C@@H](CCC(N)=O)C(=O)N[C@@H](CCC(N)=O)C(N)=O)[C@@H](C)CC)[C@@H](C)CC)[C@@H](C)O)[C@@H](C)O)C(C)C)C(C)C` [MELITTIN], the Activity with Lipid bilayer [17] is recorded as above 85%; in the data set on RAW264.7, “Toxic”. The result in the data set on Lipid bilayer [18] and in the data set with Candida albicans [19] was Active.
Regarding `CC[C@H](C)[C@H](NC(=O)[C@H](CCCCN)NC(=O)[C@H](C)NC(=O)[C@H](C)N)C(=O)N[C@H](C(=O)N[C@@H](CC(C)C)C(=O)N[C@@H](CC(N)=O)C(=O)N1CCC[C@H]1C(=O)N[C@@H](CCCCN)C(=O)N[C@@H](Cc1ccccc1)C(=O)N[C@@H](CCCNC(=N)N)C(=O)N[C@@H](CS)C(=O)N[C@@H](CCCCN)C(=O)N[C@@H](C)C(=O)N[C@@H](C)C(=O)N[C@@H](Cc1ccccc1)C(=O)N[C@@H](CS)C(N)=O)[C@@H](C)CC` (H-AAKIILNPKFRCKAAFC-NH2), the result in the data set with Escherichia coli [20] was Active.
